Calls of active or inactive are those of the source. The rule behind the calls is not given here.

The test system of assay [1] is Rattus norvegicus. The assay can be described thus: Antiinflammatory activity against Wistar-Bratislava albino rat assessed as neutrophil count at 3.2 mg/kg, ip (Rbv = 55.6+/-1.32%). Particulars: route intraperitoneal. Type of assay: functional.
Assay [2] deals with Rattus norvegicus. The assay can be described thus: Antiinflammatory activity against Wistar-Bratislava albino rat assessed as lymphocyte count at 3.2 mg/kg, ip (Rbv = 37+/-2.2%). Type of assay: functional. As to conditions: route intraperitoneal.
For assay [3], the system named is Rattus norvegicus. The assay is described as follows: Antiinflammatory activity against Wistar-Bratislava albino rat assessed as monocyte count at 3.2 mg/kg, ip (Rbv = 7.6+/-0.45%). Type of assay: functional. As to conditions: route intraperitoneal.
Assay [4] concerns Rattus norvegicus. The assay can be described thus: Antiinflammatory activity against Wistar-Bratislava albino rat assessed as leukocyte count at 3.2 mg/kg, ip (Rbv = 4952.7+/-436.9 number/mm'3). Type of assay: functional. Particulars: route intraperitoneal.
The test system of assay [5] is Rattus norvegicus. The assay can be described thus: Antiinflammatory activity against Wistar-Bratislava albino rat assessed as reduction serum nitrate/nitrite concentration at 3.2 mg/kg, ip. Type of assay: functional, organism-based. Further details: dose 3.2 mg/kg. Summed up:
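In rats given turpentine oil 0.6 mL/100 g i.m. plus i.p. treatment in 1% carboxymethyl cellulose suspension, serum nitrate was reduced to nitrite with VCl3 in acidic solution. Griess reagents (SULF, NEDD) were then added, and absorbance at 540 nm was read after about 30-45 min incubation.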

The species named for assay [6] is Rattus norvegicus. The assay can be described thus: Induction of phagocytosis in Wistar-Bratislava albino rat PMNC using Escherichia coli suspension assessed as reduction in phagocytosis index after 30 mins. Type of assay: functional.
The species entered for assay [7] is Rattus norvegicus. The assay can be described thus: Induction of phagocytosis in Wistar-Bratislava albino rat PMNC using Escherichia coli suspension assessed as reduction in phagocytosis activity after 30 mins. Type of assay: functional.

For `Cc1ccc(-c2nc(CC(=O)N/N=C\c3ccc(OCc4csc(-c5ccc(Br)cc5)n4)cc3)cs2)cc1`, the Activity in the assay on Rattus norvegicus [1] is on record as 68.28%; with Rattus norvegicus [2], 28.57%; in the assay on Rattus norvegicus [3], 2.71%; in the assay on Rattus norvegicus [4], 7314.28 /mm3.
Consider `O=C(COc1ccc2c(=O)cc(-c3ccccc3)oc2c1)N/N=C/c1cccc(OCc2csc(-c3ccc(Br)cc3)n2)c1`, for which the Activity in the assay with Rattus norvegicus [1] is listed as 57.43%; with Rattus norvegicus [2], 39.86%; in the assay with Rattus norvegicus [3], 3.28%; with Rattus norvegicus [4], 8000 /mm3. For the same molecule, the outcome with Rattus norvegicus [5], in the assay filed under Rattus norvegicus [6] and in the assay filed under Rattus norvegicus [7] was Active.
Consider `O=C(COc1ccc2c(=O)cc(-c3ccccc3)oc2c1)N/N=C/c1cccc(OCc2csc(-c3ccccc3)n2)c1`, for which the Activity was 71.71% in the assay on Rattus norvegicus [1], 24% with Rattus norvegicus [2], 2.6% in the assay with Rattus norvegicus [3] and 12100 /mm3 in the assay on Rattus norvegicus [4]. Also, the outcome with Rattus norvegicus [5] was Active.
Turning to `O=C(Cc1csc(-c2cccc(C(F)(F)F)c2)n1)N/N=C/c1cccc(OCc2csc(-c3ccc(Br)cc3)n2)c1`, the Activity in the assay with Rattus norvegicus [1] is on record as 70.86%; in the assay with Rattus norvegicus [2], 23.43%; in the assay with Rattus norvegicus [3] it was 2.86%; with Rattus norvegicus [4], 6914.28 /mm3. The result with Rattus norvegicus [5] and in the assay listed under Rattus norvegicus [7] was Active.
As for `Cc1ccc(-c2nc(CC(=O)N/N=C/c3ccccc3OCc3csc(-c4ccc(Br)cc4)n3)cs2)cc1`, the Activity in the assay on Rattus norvegicus [1] is recorded as 67.71%; in the assay with Rattus norvegicus [2], 29.14%; in the assay with Rattus norvegicus [3], 2.86%; in the assay on Rattus norvegicus [4], 9300 /mm3. The outcome in the assay with Rattus norvegicus [5] was inactive.
In the same order, the values of `O=C(Cc1csc(-c2cccc(C(F)(F)F)c2)n1)N/N=C\c1ccc(OCc2csc(-c3ccc(Br)cc3)n2)cc1` are 63.14%, 32%, 3.14%, 7402.85 /mm3 and “inactive”.
As for `Cc1cnc(NC(=O)C2=C(O)c3ccccc3S(=O)(=O)N2C)s1` [MELOXICAM], the Activity in the assay with Rattus norvegicus [1] is 66.57%; with Rattus norvegicus [2], 32.28%; with Rattus norvegicus [3], 2%; in the assay with Rattus norvegicus [4], 7660 /mm3.
On to `O=C(Cc1csc(-c2cccc(C(F)(F)F)c2)n1)N/N=C/c1ccccc1OCc1csc(-c2ccc(Br)cc2)n1`, for which the Activity is reported as 68.85% in the assay with Rattus norvegicus [1], 24.71% in the assay with Rattus norvegicus [2], 2.57% in the assay with Rattus norvegicus [3] and 7837.14 /mm3 in the assay with Rattus norvegicus [4]. For the same molecule, the outcome in the assay filed under Rattus norvegicus [6] and in the assay listed under Rattus norvegicus [7] was Active.
`Cc1ccc(-c2nc(CC(=O)N/N=C\c3ccc(OCC(=O)c4sc(-c5ccccc5)nc4C)cc3)cs2)cc1`: the Activity in the assay with Rattus norvegicus [1] is 66%; with Rattus norvegicus [2] it was 32.14%; in the assay on Rattus norvegicus [3], 2.43%; in the assay on Rattus norvegicus [4], 8742.85 /mm3. In addition, the outcome with Rattus norvegicus [5], in the assay listed under Rattus norvegicus [6] and in the assay listed under Rattus norvegicus [7] was Active.
Take `Cc1ccc(-c2nc(CC(=O)N/N=C\c3ccc(OCc4csc(-c5ccccc5)n4)cc3)cs2)cc1`: the Activity is on record as 52.57% with Rattus norvegicus [1], 21.43% in the assay with Rattus norvegicus [2], 1.86% in the assay with Rattus norvegicus [3] and 3271.43 /mm3 in the assay on Rattus norvegicus [4]. Moreover, the outcome with Rattus norvegicus [5] was inactive.
For `Cc1ccc(-c2nc(CC(=O)N/N=C/c3cccc(OCc4csc(-c5ccccc5)n4)c3)cs2)cc1`, in that order: 73.29%, 19.71%, 2.86%, 8620 /mm3 and “inactive”.
`O=C(Cc1csc(-c2cccc(C(F)(F)F)c2)n1)N/N=C/c1cccc(OCc2csc(-c3ccccc3)n2)c1`: the Activity in the assay on Rattus norvegicus [1] was 61.71%; with Rattus norvegicus [2], 32.28%; in the assay on Rattus norvegicus [3] it was 2.4%; with Rattus norvegicus [4], 9540 /mm3. The result in the assay filed under Rattus norvegicus [6] and in the assay listed under Rattus norvegicus [7] was Active.
On to `Cc1nc(-c2ccccc2)sc1C(=O)COc1ccc(/C=N\NC(=O)Cc2csc(-c3cccc(C(F)(F)F)c3)n2)cc1`, for which the Activity in the assay with Rattus norvegicus [1] is listed as 78%; in the assay on Rattus norvegicus [2], 18%; with Rattus norvegicus [3], 2%; in the assay on Rattus norvegicus [4], 10200 /mm3. The outcome with Rattus norvegicus [5] and in the assay filed under Rattus norvegicus [6] was Active.
Regarding `O=C(Cc1csc(-c2cccc(C(F)(F)F)c2)n1)N/N=C\c1ccc(OCc2csc(-c3ccccc3)n2)cc1`, the Activity is recorded as 82.28% in the assay with Rattus norvegicus [1], 20.71% with Rattus norvegicus [2], 2% with Rattus norvegicus [3] and 5664.28 /mm3 with Rattus norvegicus [4]. Moreover, the outcome in the assay with Rattus norvegicus [5] was inactive. The result in the assay listed under Rattus norvegicus [6] and in the assay listed under Rattus norvegicus [7] was Active.
Regarding `O=C(COc1ccc2c(=O)cc(-c3ccccc3)oc2c1)N/N=C\c1ccc(OCc2csc(-c3ccccc3)n2)cc1`, the Activity is 76% in the assay with Rattus norvegicus [1], 23.57% with Rattus norvegicus [2], 3.71% with Rattus norvegicus [3] and 8228.57 /mm3 with Rattus norvegicus [4]. The result in the assay with Rattus norvegicus [5] was inactive. The result in the assay listed under Rattus norvegicus [6] and in the assay filed under Rattus norvegicus [7] was Active.

Values taken from ChEMBL document CHEMBL1667748, “Synthesis and anti-inflammatory evaluation of some new acyl-hydrazones bearing 2-aryl-thiazole” (2011).
